The results in this text go back to ChEMBL document CHEMBL6071158, “Design, synthesis, and in vitro biological evaluation of meta-sulfonamidobenzamide-based antibacterial LpxH inhibitors” (Eur J Med Chem, 2024).

For orientation: inhibition means the percentage by which the read-out fell short of the control. The term MIC denotes the least concentration at which growth counts as inhibited. As a reminder, the IC50 is the concentration at which inhibition is half-maximal.

Molecules are shown by their SMILES. Values after ≈ are worked out from the molar mass of the structure shown.

T1 sequence (Q12809 whole entry): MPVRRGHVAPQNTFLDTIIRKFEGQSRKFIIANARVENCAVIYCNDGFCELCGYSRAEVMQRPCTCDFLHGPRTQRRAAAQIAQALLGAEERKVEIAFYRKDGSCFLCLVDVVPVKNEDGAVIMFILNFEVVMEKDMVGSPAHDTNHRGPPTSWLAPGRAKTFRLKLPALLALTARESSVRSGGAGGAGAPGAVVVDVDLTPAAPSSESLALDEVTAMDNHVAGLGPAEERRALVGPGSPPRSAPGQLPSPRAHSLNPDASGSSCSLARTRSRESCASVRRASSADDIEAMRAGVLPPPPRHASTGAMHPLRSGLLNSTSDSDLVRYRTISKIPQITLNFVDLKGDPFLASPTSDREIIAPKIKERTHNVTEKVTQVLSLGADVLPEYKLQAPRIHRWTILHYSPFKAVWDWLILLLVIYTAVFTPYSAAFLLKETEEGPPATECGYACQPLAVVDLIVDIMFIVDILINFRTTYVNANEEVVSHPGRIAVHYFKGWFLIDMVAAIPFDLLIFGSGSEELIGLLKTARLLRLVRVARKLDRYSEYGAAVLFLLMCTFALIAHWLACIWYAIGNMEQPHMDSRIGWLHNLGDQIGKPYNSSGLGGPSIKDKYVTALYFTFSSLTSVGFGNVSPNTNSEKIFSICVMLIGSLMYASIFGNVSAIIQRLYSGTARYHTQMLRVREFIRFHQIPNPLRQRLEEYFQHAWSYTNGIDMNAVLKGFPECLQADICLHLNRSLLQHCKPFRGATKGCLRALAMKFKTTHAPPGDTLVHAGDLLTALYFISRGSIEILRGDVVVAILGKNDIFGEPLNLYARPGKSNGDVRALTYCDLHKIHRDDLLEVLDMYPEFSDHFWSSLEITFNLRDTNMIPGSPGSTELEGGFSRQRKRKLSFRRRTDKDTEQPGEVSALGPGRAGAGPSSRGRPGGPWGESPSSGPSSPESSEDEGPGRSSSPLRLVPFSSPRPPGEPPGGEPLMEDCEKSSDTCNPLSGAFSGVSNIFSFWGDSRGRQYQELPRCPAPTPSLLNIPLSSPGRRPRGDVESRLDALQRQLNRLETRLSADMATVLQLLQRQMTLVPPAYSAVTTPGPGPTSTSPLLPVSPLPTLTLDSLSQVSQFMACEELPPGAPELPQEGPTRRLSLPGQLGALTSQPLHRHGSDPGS

One data set relates to Escherichia coli. The data set can be described thus: Inhibition of Escherichia coli LpXH enzyme at 100 nM by colorimetric coupled enzymatic analysis relative to control.
Details: not given
The procedure, abridged: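 AaLpxE-coupled assay: E. coli LpxH 0.1 nM and UDP-DAGn 20 µM (final) in 20 mM Tris-HCl pH 8.0, BSA, 0.02 % Triton X-100, 1 mM MnCl₂, 1 mM DTT, 10 % DMSO; inhibitor pre-incubated with enzyme 10 min, reaction 30 min at 37 °C, EDTA quench, then LpxE 30 min; released phosphate by malachite green at 620 nm vs phosphate standard; triplicate.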
Compound `Cc1cc(C#N)nc(N2CCN(S(=O)(=O)c3ccc(NC(=O)c4cc(Cl)nc(NS(C)(=O)=O)c4)cc3)CC2)n1` showed an inhibition of 54%.

`Cc1cc(C#N)nc(N2CCN(S(=O)(=O)c3ccc(NC(=O)c4cc(CNC[C@H]5C[C@@H]5N)ccc4N(C)S(C)(=O)=O)cc3)CC2)n1` yielded an inhibition of 100%.

As for `Cc1cc(C#N)nc(N2CCN(S(=O)(=O)c3ccc(NC(=O)c4cccc(NS(C)(=O)=O)c4)cc3)CC2)n1`, the inhibition came to 75%.

A further data set has as its system Escherichia coli. The data set can be described thus: Antibacterial activity against wild type Escherichia coli ATCC 25922 incubated for 16 to 20 hrs by Mueller-Hinton broth based two-fold serial dilution method. The note with it: time 16-20 hrs. In kind it is functional.
`CS(=O)(=O)Nc1ccccc1C(=O)Nc1ccc(S(=O)(=O)N2CCN(c3cc(Cl)cc(Cl)c3)CC2)cc1` came in with an MIC of 64 µg/mL (≈ 110 µM).

Turning to `CS(=O)(=O)Nc1cccc(C(=O)Nc2ccc(S(=O)(=O)N3CCN(c4cc(Cl)cc(Cl)c4)CC3)cc2)c1`, 4 µg/mL (≈ 6.85 µM) was the least that counted as inhibitory (MIC).

Compound `Cc1cc(C#N)nc(N2CCN(S(=O)(=O)c3ccc(NC(=O)c4cc(Cl)nc(NS(C)(=O)=O)c4)cc3)CC2)n1` returned an MIC of 8 µg/mL (≈ 13.5 µM).

On to `CN(c1cccc(C(=O)Nc2ccc(S(=O)(=O)N3CCN(c4cc(Cl)cc(Cl)c4)CC3)cc2)c1)S(C)(=O)=O`, for which the MIC turned out to be 64 µg/mL (≈ 107 µM).

The compound `NC(=O)[C@H]1CC[C@H](C(F)(F)c2cc(Cl)nc(N3CCN(S(=O)(=O)c4ccc(N5C[C@@H](N)CC5=O)cc4)CC3)c2)CC1` displayed an MIC of 0.3 µg/mL (≈ 0.491 µM).

The compound `Cc1cc(C#N)nc(N2CCN(S(=O)(=O)c3ccc(NC(=O)c4cc(CNC[C@H]5C[C@@H]5N)ccc4N(C)S(C)(=O)=O)cc3)CC2)n1` came in with an MIC of 2 µg/mL (≈ 2.99 µM).

Compound `CN(c1ccccc1C(=O)Nc1ccc(S(=O)(=O)N2CCN(c3cc(Cl)cc(Cl)c3)CC2)cc1)S(C)(=O)=O` came in with an MIC of 1 µg/mL (≈ 1.67 µM).

The compound `Cc1cc(C#N)nc(N2CCN(S(=O)(=O)c3ccc(NC(=O)c4cccc(NS(C)(=O)=O)c4)cc3)CC2)n1` registered an MIC of 4 µg/mL (≈ 7.2 µM).

A further data set concerns Escherichia coli. The data set can be described thus: Antibacterial activity against efflux pump-deficient delta tolC Escherichia coli ATCC 25922 assessed as bacterial growth inhibition incubated for 16 to 20 hrs by Mueller-Hinton broth based two-fold serial dilution method. The following applies: time 16-20 hrs. In kind it is functional.
For the compound `CS(=O)(=O)Nc1cccc(C(=O)Nc2ccc(S(=O)(=O)N3CCN(c4cc(Cl)cc(Cl)c4)CC3)cc2)c1`, the MIC was 0.125 µg/mL (≈ 0.214 µM).

For `Cc1cc(C#N)nc(N2CCN(S(=O)(=O)c3ccc(NC(=O)c4cc(Cl)nc(NS(C)(=O)=O)c4)cc3)CC2)n1`, the MIC is no more than 0.125 µg/mL.

In the case of `CN(c1cccc(C(=O)Nc2ccc(S(=O)(=O)N3CCN(c4cc(Cl)cc(Cl)c4)CC3)cc2)c1)S(C)(=O)=O`, the MIC turned out to be 0.125 µg/mL (≈ 0.209 µM).

`Cc1cc(C#N)nc(N2CCN(S(=O)(=O)c3ccc(NC(=O)c4cc(CNC[C@H]5C[C@@H]5N)ccc4N(C)S(C)(=O)=O)cc3)CC2)n1`: the MIC was no more than 0.125 µg/mL.

Take `Cc1cc(C#N)nc(N2CCN(S(=O)(=O)c3ccc(NC(=O)c4cccc(NS(C)(=O)=O)c4)cc3)CC2)n1`: the MIC is 0.125 µg/mL (≈ 0.225 µM).

System in a further data set: not listed separately
The data set can be described thus: Hemolysis activity in human RBC cells assessed as effect on hemolysis relative to control. In kind it is toxicity, cell-based, Erythrocyte. The note with it: human red blood cells, read-out: Activity.
`Cc1cc(C#N)nc(N2CCN(S(=O)(=O)c3ccc(NC(=O)c4cc(Cl)nc(NS(C)(=O)=O)c4)cc3)CC2)n1`: the hemolysis worked out at 0.02%.

With `Cc1cc(C#N)nc(N2CCN(S(=O)(=O)c3ccc(NC(=O)c4cc(CNC[C@H]5C[C@@H]5N)ccc4N(C)S(C)(=O)=O)cc3)CC2)n1`, the hemolysis is 0.35%.

Take `Cc1cc(C#N)nc(N2CCN(S(=O)(=O)c3ccc(NC(=O)c4cccc(NS(C)(=O)=O)c4)cc3)CC2)n1`: the hemolysis is 0.05%.

System in a further data set: not listed separately
The data set can be described thus: Cytotoxicity against human HepG2 cells assessed as inhibition of cells incubated for 72 hrs by fluorometric microculture analysis.
Details: not given
In kind it is toxicity, cell-based. The method in brief: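 HepG2 (mycoplasma-free, ≤20 passages, DMEM + 10 % FBS + pen/strep) seeded 4000/well, cultured overnight, then exposed 72 h at 37 °C, 5 % CO₂ to nine two-fold dilutions in duplicate, top 100 µM. Viability by fluorescein diacetate hydrolysis (0.5 µg/ml FDA, 50 min, ex 475/em 520 nm); survival index vs control; IC50 by non-linear regression of log concentration-effect curves. Bortezomib 2 µM positive control.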
As for `Cc1cc(C#N)nc(N2CCN(S(=O)(=O)c3ccc(NC(=O)c4cc(Cl)nc(NS(C)(=O)=O)c4)cc3)CC2)n1`, the IC50 at 72 h is greater than 50 µM.

With `Cc1cc(C#N)nc(N2CCN(S(=O)(=O)c3ccc(NC(=O)c4cc(CNC[C@H]5C[C@@H]5N)ccc4N(C)S(C)(=O)=O)cc3)CC2)n1`, the IC50 at 72 h was determined as 47 µM.

A further data set addresses T1, hERG (KCNH2) (Homo sapiens, UniProt Q12809). The data set can be described thus: Inhibition of hERG expressed in CHO cells at 10 uM by automated patch clamp analysis relative to control. In kind it is toxicity, cell-based. The note with it: CHO cells that express hERG. The method in brief:
(§1)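 Stably expressing CHO-KV11.1 cells, automated whole-cell population patch clamp (10 cells) at 22 °C; vehicle baseline (0.43 % DMSO) then two cumulatively rising concentrations, 30 s exposure. Holding −80 mV, steps in 10 mV increments to 50 mV for 5 s, tail current at −50 mV (peak in first 90 ms, leak-subtracted); protocol every 150 s; triplicate, mean ± SEM.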
On the technique in general: hERG is a cardiac potassium channel; its block is linked to QT prolongation.
Take `Cc1cc(C#N)nc(N2CCN(S(=O)(=O)c3ccc(NC(=O)c4cc(Cl)nc(NS(C)(=O)=O)c4)cc3)CC2)n1`: at 10 µM the inhibition was 2%.

`Cc1cc(C#N)nc(N2CCN(S(=O)(=O)c3ccc(NC(=O)c4cc(CNC[C@H]5C[C@@H]5N)ccc4N(C)S(C)(=O)=O)cc3)CC2)n1` had an inhibition at 10 µM of 9%.

`Cc1cc(C#N)nc(N2CCN(S(=O)(=O)c3ccc(NC(=O)c4cccc(NS(C)(=O)=O)c4)cc3)CC2)n1` registered an inhibition at 10 µM of 3%.

The target of the next data set is T1, hERG (KCNH2). The data set can be described thus: Inhibition of hERG expressed in CHO cells at 30 uM by automated patch clamp analysis relative to control. In kind it is toxicity, cell-based. The note with it: CHO cells that express hERG. The procedure, abridged:
as §1
In the case of `Cc1cc(C#N)nc(N2CCN(S(=O)(=O)c3ccc(NC(=O)c4cc(Cl)nc(NS(C)(=O)=O)c4)cc3)CC2)n1`, the inhibition at 30 µM came out at 0%.

`Cc1cc(C#N)nc(N2CCN(S(=O)(=O)c3ccc(NC(=O)c4cc(CNC[C@H]5C[C@@H]5N)ccc4N(C)S(C)(=O)=O)cc3)CC2)n1` gave an inhibition at 30 µM of 28%.

`Cc1cc(C#N)nc(N2CCN(S(=O)(=O)c3ccc(NC(=O)c4cccc(NS(C)(=O)=O)c4)cc3)CC2)n1` gave an inhibition at 30 µM of 12%.

The next data set deals with Escherichia coli. The data set can be described thus: Antibacterial activity against efflux-defective Escherichia coli delta tolC ATCC 25922. In kind it is functional.
Details: not given
Take `CC(=O)N1CCc2cc(S(=O)(=O)N3CCN(c4cccc(C(F)(F)F)c4)CC3)ccc21`: the MIC is 0.25 µg/mL (≈ 0.551 µM).

In another data set the test system is Escherichia coli. The data set can be described thus: Antibacterial activity against Escherichia coli ATCC 25922 assessed as viable colonies measured after 18 to 20 hrs by Mueller-Hinton II broth assay. The note with it: time 18-20 hrs. In kind it is functional.
For `Cc1cc(C#N)nc(N2CCN(S(=O)(=O)c3ccc(NC(=O)c4cc(CNC[C@H]5C[C@@H]5N)ccc4N(C)S(C)(=O)=O)cc3)CC2)n1`, the minimum inhibitory concentration (MIC) amounted to 2 µg/mL (≈ 2.99 µM).

The next data set deals with Klebsiella pneumoniae. The data set can be described thus: Antibacterial activity against Klebsiella pneumonia ATCC 13883 assessed as viable colonies measured after 18 to 20 hrs by Mueller-Hinton II broth assay. The following applies: time 18-20 hrs. In kind it is functional.
Consider `Cc1cc(C#N)nc(N2CCN(S(=O)(=O)c3ccc(NC(=O)c4cc(CNC[C@H]5C[C@@H]5N)ccc4N(C)S(C)(=O)=O)cc3)CC2)n1`, for which the MIC is 0.5 µg/mL (≈ 0.749 µM).

Another data set concerns Klebsiella pneumoniae. The data set can be described thus: Antibacterial activity against wild type Klebsiella pneumoniae ATCC 13883 assessed as of bacterial growth incubated for 16 to 20 hrs by Mueller-Hinton broth based two-fold serial dilution method.
Details: not given
With `Cc1cc(C#N)nc(N2CCN(S(=O)(=O)c3ccc(NC(=O)c4cc(Cl)nc(NS(C)(=O)=O)c4)cc3)CC2)n1`, the MIC is 4 µg/mL (≈ 6.77 µM).

Consider `Cc1cc(C#N)nc(N2CCN(S(=O)(=O)c3ccc(NC(=O)c4cc(CNC[C@H]5C[C@@H]5N)ccc4N(C)S(C)(=O)=O)cc3)CC2)n1`, for which the MIC is 0.5 µg/mL (≈ 0.749 µM).

Take `Cc1cc(C#N)nc(N2CCN(S(=O)(=O)c3ccc(NC(=O)c4cccc(NS(C)(=O)=O)c4)cc3)CC2)n1`: the MIC worked out at 2 µg/mL (≈ 3.6 µM).
